The subject of experiment [1] is Plasmodium falciparum. In words: Antimalarial activity against chloroquine-resistant Plasmodium falciparum K1. It is filed as functional, organism-based. Put shortly:
(§1)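 IC50 (ng/mL) against P. falciparum blood stages, K1 (chloroquine-resistant) and NF54 (chloroquine-sensitive), reported as the mean of n = 2-3 determinations; individual measurements generally within 50% of each other.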

Experiment [2] deals with Plasmodium falciparum. Kind of experiment: Antimalarial activity against chloroquine-sensitive Plasmodium falciparum NF54. It is filed as functional, organism-based. An outline of the steps: as §1
The next experiment deals with Plasmodium berghei. Kind of experiment: Antimalarial activity as reduced parasitaemia against Plasmodium berghei infected NMRI mice (Mus musculus) at 100 mg/kg peroral dose 3 days post-infection. It is filed as functional. Details: scale not given: the % may be the effect or the level left. Particulars: route oral. Put shortly:
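Groups of three NMRI mice infected with P. berghei were dosed orally 1 day after infection with 100 mg/kg, dissolved or suspended in 3% ethanol/7% Tween-80 vehicle. Percent reduction in parasitemia was read on day 3 post-infection against an untreated control group; individual measurements generally within 10%.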

For experiment [3], the system named is Plasmodium falciparum. Kind of experiment: Antimalarial activity against Plasmodium falciparum. It is filed as functional, organism-based. An outline of the steps:
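In vitro assay against chloroquine-resistant K1 and chloroquine-sensitive NF54 strains of P. falciparum. IC50 is reported in ng/mL as the mean of 2-3 determinations per strain, and individual measurements generally differed by less than 50%.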

Molecules are shown by their SMILES. Values after ≈ are worked out from the molar mass of the structure shown. Some results are limits rather than exact numbers.

As a reminder, the IC50 is the concentration that gives 50% inhibition.

As for `CC(C)(C)C1CCC2(CC1)CC1(CCCCC1)OO2` (stereo not drawn), the IC50 in the experiment with Plasmodium falciparum [1] was 0.063 µg/mL (≈ 0.236 µM); with Plasmodium falciparum [2], 0.12 µg/mL (≈ 0.45 µM). Also, the Activity in the experiment with Plasmodium berghei stood at 30%.
On to `c1ccc(C2CCC3(CC2)CC2(CCCCC2)OO3)cc1` (stereo not drawn), for which the IC50 was determined as 0.041 µg/mL (≈ 0.143 µM) in the experiment on Plasmodium falciparum [1] and 0.093 µg/mL (≈ 0.325 µM) in the experiment on Plasmodium falciparum [2]. Also, the Activity in the experiment with Plasmodium berghei came out at 84%.
Regarding `C1CCC2(CC1)CC1(CCCC1)OO2`, the values for the IC50 in the experiment on Plasmodium falciparum [1] and in the experiment on Plasmodium falciparum [2] were 0.041 µg/mL (≈ 0.209 µM) and 0.062 µg/mL (≈ 0.316 µM), respectively. The same molecule registered an Activity in the experiment with Plasmodium berghei of 0%.
For `c1ccc(C2CCC3(CC2)CC2(CCCC2)OO3)cc1` (stereo not drawn) the same measures were 0.038 µg/mL (≈ 0.14 µM), 0.083 µg/mL (≈ 0.305 µM) and 49%.
Take `CCCC1(CCC)CC2(CCCCC2)OO1`: the half-maximal inhibitory concentration (IC50) was 0.23 µg/mL (≈ 1.02 µM) with Plasmodium falciparum [1] and 0.36 µg/mL (≈ 1.59 µM) in the experiment on Plasmodium falciparum [2]. In the experiment on Plasmodium berghei, this molecule returned an Activity of 0%.
Take `CCOC(=O)CCC1(C)CC2(CCCCC2)OO1` (stereo not drawn): the IC50 was found to be 0.048 µg/mL (≈ 0.187 µM) in the experiment with Plasmodium falciparum [1] and 0.081 µg/mL (≈ 0.316 µM) in the experiment with Plasmodium falciparum [2]. The Activity in the experiment on Plasmodium berghei is on record as 18%.
`CC1(CCC(=O)O)CC2(CCCCC2)OO1` (stereo not drawn): the half-maximal inhibitory concentration (IC50) with Plasmodium falciparum [1] and in the experiment with Plasmodium falciparum [2] was over 1 µg/mL each time. The molecule also gave an Activity in the experiment on Plasmodium berghei of 0%.
Take `CC1(CCCO)CC2(CCCCC2)OO1` (stereo not drawn): the IC50 in the experiment on Plasmodium falciparum [1] was 0.05 µg/mL (≈ 0.233 µM); in the experiment with Plasmodium falciparum [2], 0.08 µg/mL (≈ 0.373 µM). This molecule yielded an Activity in the experiment on Plasmodium berghei of 0%.
`C1CCC2(CC1)CC1(OO2)C2CC3CC(C2)CC1C3` (stereo not drawn): the values for the IC50 with Plasmodium falciparum [1] and in the experiment on Plasmodium falciparum [2] were 0.77 µg/mL (≈ 2.93 µM) and 0.66 µg/mL (≈ 2.52 µM), respectively. In the experiment with Plasmodium berghei, this molecule yielded an Activity of 0%.
For `c1ccc(C2CCC3(CC2)CC2(OO3)C3CC4CC(C3)CC2C4)cc1` (stereo not drawn) the same measures were over 1 µg/mL, over 1 µg/mL and 0%.
In the case of `CCCC1(CCC)CC2(OO1)C1CC3CC(C1)CC2C3` (stereo not drawn), the IC50 with Plasmodium falciparum [1] and in the experiment with Plasmodium falciparum [2] was 0.12 µg/mL (≈ 0.431 µM) each time. In the experiment on Plasmodium berghei, the Activity turned out to be 6%.
For `C1CCC2(CC1)CC1(CCCCC1)OO2`, the values for the 50% inhibitory concentration (IC50) with Plasmodium falciparum [1] and in the experiment on Plasmodium falciparum [2] were 0.041 µg/mL (≈ 0.195 µM) and 0.11 µg/mL (≈ 0.523 µM), respectively. Besides, the Activity in the experiment on Plasmodium berghei came to 0%.
Turning to `OC1(CC2(O)C3CC4CC(C3)CC2C4)CCCCC1` (stereo not drawn), in the experiment on Plasmodium falciparum [3], the IC50 is over 1 µg/mL.
For `c1ccc(C2CC3(CCCCC3)OO2)cc1` (stereo not drawn), the IC50 with Plasmodium falciparum [1] was 0.44 µg/mL (≈ 2.02 µM); in the experiment with Plasmodium falciparum [2], 0.66 µg/mL (≈ 3.02 µM). Also, in the experiment with Plasmodium berghei, the Activity came out at 0%.
The corresponding values for `CC(C)(C)C1CCC2(CC1)CC1(CCCC1)OO2` (stereo not drawn) are 0.13 µg/mL (≈ 0.515 µM), 0.18 µg/mL (≈ 0.713 µM) and 45%.

The record behind these values is ChEMBL document CHEMBL1138250, “Spiro- and dispiro-1,2-dioxolanes: contribution of iron(II)-mediated one-electron vs two-electron reduction to the activity of antimalarial peroxides” (J Med Chem, 2007).
